From ChEMBL document CHEMBL4311940, “Design, Synthesis, and Biological Evaluation of 4-Methyl Quinazoline Derivatives as Anticancer Agents Simultaneously Targeting Phosphoinositide 3-Kinases and Histone Deacetylases” (J Med Chem, 2019)

Legend:
HCT-116 [1] = experiment: Induction of apoptosis in human HCT116 cells assessed as early apoptotic cells at 500 nM after 48 hrs by Annexin V-FITC/propidium iodide staining-based flow cytometric analysis (reference value: 1.33%); assay type: functional
[2] = Cmax in ICR mouse at 3 mg/kg, iv measured after 0.033 to 24 hrs by LC/MS/MS analysis; assay type: ADME, organism-based; set-up: dose 3 mg/kg, route intravenous; settings: in vivo
Summary of the method: (§1)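 ICR mice; iv 3 mg/kg in 10% DMSO/saline (3 mice/group), blood at 0.033, 0.083, 0.25, 0.5, 1, 2, 4, 8, 12, 24 h; po 30 mg/kg as 0.5% cmc/0.3% Tween 80 suspension (5 mice/group), blood at 0.083–24 h. Plasma extracted with acetonitrile, LC/MS/MS; parameters by noncompartmental analysis.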

HGC-27 = experiment: Antiproliferative activity against human HGC27 cells after 96 hrs by MTT assay; assay type: functional, cell-based; settings: HGC-27, 96 h
[3] = Mutagenicity in Salmonella typhimurium TA102 at 5 to 500 ug/plate in absence of s9 mix by Ames test; assay type: toxicity; settings: salmonella enterica subsp. enterica serovar typhimurium
Summary of the method: (§2)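 Plate incorporation method at 5, 50 and 500 μg/plate, with and without S9 activation. At least three plates per dose, incubated 72 h at 37 °C, revertants counted. Mean revertants compared with vehicle and positive controls.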

MCF7 = experiment: Antiproliferative activity against human MCF7 cells after 96 hrs by MTT assay; assay type: functional, cell-based; settings: MCF7, 96 h
NCI-H460 = experiment: Antiproliferative activity against human NCI-H460 cells after 96 hrs by MTT assay; assay type: functional, cell-based; settings: NCI-H460, 96 h
[4] = Mutagenicity in Salmonella typhimurium TA100 at 5 to 500 ug/plate in presence of s9 mix by Ames test; assay type: toxicity, subcellular; settings: salmonella enterica subsp. enterica serovar typhimurium; summary of the method: as §2
Capan-2 = experiment: Antiproliferative activity against human Capan2 cells after 96 hrs by MTT assay; assay type: functional, cell-based; settings: Capan-2, 96 h
HCT-116 [5] = experiment: Induction of apoptosis in human HCT116 cells assessed as early apoptotic cells at 100 nM after 48 hrs by Annexin V-FITC/propidium iodide staining-based flow cytometric analysis (reference value: 1.33%); assay type: functional
MDA-MB-453 = experiment: Antiproliferative activity against human MDA-MB-453 cells after 96 hrs by MTT assay; assay type: functional, cell-based; settings: MDA-MB-453, 96 h
HCT-116 [6] = experiment: Induction of apoptosis in human HCT116 cells assessed as live cells at 100 nM after 48 hrs by Annexin V-FITC/propidium iodide staining-based flow cytometric analysis (reference value: 89.6%); assay type: functional
U-87 MG = experiment: Antiproliferative activity against human U87 cells after 96 hrs by MTT assay; assay type: functional, cell-based, U-87MG ATCC
[7] = target: Phosphatidylinositol 4,5-bisphosphate 3-kinase catalytic subunit beta isoform (Homo sapiens, UniProt P42338); experiment: Inhibition of recombinant human PIK3CB using PIP2 as substrate incubated for 1 hr by ADP-glo assay
Summary of the method: (§3)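 Recombinant PI3Kβ, -γ or -δ, serially diluted compound, PIP2 substrate and ATP combined in kinase buffer. Incubated 1 h at room temperature in the dark, then stopped with ADP-Glo reagent. Luminescence read after kinase detection reagent; IC50 by curve fitting.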

HCT-8 = experiment: Antiproliferative activity against human HCT8 cells after 96 hrs by MTT assay; assay type: functional, cell-based; settings: HCT-8, 96 h
Histone deacetylase 4 = Histone deacetylase 4 (Homo sapiens, UniProt P56524); experiment: Inhibition of recombinant human full length HDAC4 expressed in baculovirus infected Sf9 insect cells using Ac-peptide as substrate preincubated for 15 mins followed by substrate addition and measured after 1 hr
Summary of the method: (§4)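 Recombinant HDAC isoforms mixed with serially diluted compound in assay buffer for 15 min at room temperature. Ac-peptide substrate then added and incubated 1 h at room temperature. Signal read on a plate reader; IC50 by curve fitting.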

HCT-116 [8] = experiment: Induction of apoptosis in human HCT116 cells assessed as necrotic cells at 500 nM after 48 hrs by Annexin V-FITC/propidium iodide staining-based flow cytometric analysis (reference value: 5.23%); assay type: functional
Histone deacetylase 2 = Histone deacetylase 2 (Homo sapiens, UniProt Q92769); experiment: Inhibition of recombinant human full length HDAC2 expressed in baculovirus infected Sf9 insect cells using Ac-peptide as substrate preincubated for 15 mins followed by substrate addition and measured after 1 hr; summary of the method: as §4
[9] = target: Serine/threonine-protein kinase mTOR (Homo sapiens, UniProt P42345); experiment: Inhibition of recombinant human N-terminal FLAG-tagged mTOR (1362 to end amino acids) using ULight-4E-BP1 as substrate incubated for 1 hr by LANCE Ultra assay
Summary of the method: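 mTOR protein, compound, ULight-4E-BP1 (Thr37/46) peptide and ATP in kinase buffer, 30 min at room temperature. LANCE detection buffer with EDTA and Eu-anti-phospho-4E-BP1 (Thr37/46) antibody added, then 1 h equilibration at room temperature. TR-FRET read; IC50 by curve fitting.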

DU-145 = experiment: Antiproliferative activity against human DU145 cells after 96 hrs by MTT assay; assay type: functional, cell-based; settings: DU-145, 96 h
HCT-116 [10] = experiment: Induction of apoptosis in human HCT116 cells assessed as live cells at 20 nM after 48 hrs by Annexin V-FITC/propidium iodide staining-based flow cytometric analysis (reference value: 89.6%); assay type: functional
THP-1 = experiment: Antiproliferative activity against human THP1 cells after 96 hrs by MTT assay; assay type: functional, cell-based; settings: THP-1, 96 h
[11] = AUC (0 to infinity) in ICR mouse at 30 mg/kg, po measured after 0.083 to 24 hrs by LC/MS/MS analysis; assay type: ADME, organism-based; set-up: dose 30 mg/kg, time infinity, route oral; settings: in vivo; summary of the method: as §1
[12] = Apparent volume of distribution in ICR mouse at 3 mg/kg, iv measured after 0.033 to 24 hrs by LC/MS/MS analysis; assay type: ADME, organism-based; settings: in vivo, read-out: Vz; summary of the method: as §1
[13] = target: Phosphatidylinositol 4,5-bisphosphate 3-kinase catalytic subunit gamma isoform (Homo sapiens, UniProt P48736); experiment: Inhibition of recombinant human His-tagged PIK3CG expressed in baculovirus expression system using PIP2 as substrate incubated for 1 hr by ADP-glo assay; summary of the method: as §3
[14] = Mutagenicity in Salmonella typhimurium TA98 at 5 to 500 ug/plate in presence of s9 mix by Ames test; assay type: toxicity, subcellular; settings: salmonella enterica subsp. enterica serovar typhimurium; summary of the method: as §2
[15] = Mutagenicity in Salmonella typhimurium TA97 at 5 to 500 ug/plate in absence of s9 mix by Ames test; assay type: toxicity; settings: salmonella enterica subsp. enterica serovar typhimurium; summary of the method: as §2
[16] = Mutagenicity in Salmonella typhimurium TA98 at 5 to 500 ug/plate in absence of s9 mix by Ames test; assay type: toxicity; settings: salmonella enterica subsp. enterica serovar typhimurium; summary of the method: as §2
Bel-7402 = experiment: Antiproliferative activity against human Bel7402 cells after 96 hrs by MTT assay; assay type: functional, cell-based; settings: Bel-7402, 96 h
Histone deacetylase 8 = Histone deacetylase 8 (Homo sapiens, UniProt Q9BY41); experiment: Inhibition of recombinant human full length C-terminal His-tagged HDAC8 expressed in baculovirus infected Sf9 insect cells using Ac-peptide as substrate preincubated for 15 mins followed by substrate addition and measured after 1 hr; summary of the method: as §4
[17] = Drug concentration in human HCT116 cells assessed per million cells at 25 uM after 1 hr by LC/MS/MS analysis; assay type: ADME, cell-based; settings: hct-116, 1 h
Summary of the method: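 HCT116 cells seeded overnight, exposed 1 h to 25 μM compound in 4 wells, washed three times with PBS; one well trypsinized for cell count, three scraped, sonicated, acetonitrile-extracted, LC/MS/MS; nmol per million cells = concentration × total volume / cell number.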

Phosphatidylinositol 4,5-bisphosphate 3-kinase catalytic subunit gamma isoform, sequence (P48736 whole entry, canonical isoform): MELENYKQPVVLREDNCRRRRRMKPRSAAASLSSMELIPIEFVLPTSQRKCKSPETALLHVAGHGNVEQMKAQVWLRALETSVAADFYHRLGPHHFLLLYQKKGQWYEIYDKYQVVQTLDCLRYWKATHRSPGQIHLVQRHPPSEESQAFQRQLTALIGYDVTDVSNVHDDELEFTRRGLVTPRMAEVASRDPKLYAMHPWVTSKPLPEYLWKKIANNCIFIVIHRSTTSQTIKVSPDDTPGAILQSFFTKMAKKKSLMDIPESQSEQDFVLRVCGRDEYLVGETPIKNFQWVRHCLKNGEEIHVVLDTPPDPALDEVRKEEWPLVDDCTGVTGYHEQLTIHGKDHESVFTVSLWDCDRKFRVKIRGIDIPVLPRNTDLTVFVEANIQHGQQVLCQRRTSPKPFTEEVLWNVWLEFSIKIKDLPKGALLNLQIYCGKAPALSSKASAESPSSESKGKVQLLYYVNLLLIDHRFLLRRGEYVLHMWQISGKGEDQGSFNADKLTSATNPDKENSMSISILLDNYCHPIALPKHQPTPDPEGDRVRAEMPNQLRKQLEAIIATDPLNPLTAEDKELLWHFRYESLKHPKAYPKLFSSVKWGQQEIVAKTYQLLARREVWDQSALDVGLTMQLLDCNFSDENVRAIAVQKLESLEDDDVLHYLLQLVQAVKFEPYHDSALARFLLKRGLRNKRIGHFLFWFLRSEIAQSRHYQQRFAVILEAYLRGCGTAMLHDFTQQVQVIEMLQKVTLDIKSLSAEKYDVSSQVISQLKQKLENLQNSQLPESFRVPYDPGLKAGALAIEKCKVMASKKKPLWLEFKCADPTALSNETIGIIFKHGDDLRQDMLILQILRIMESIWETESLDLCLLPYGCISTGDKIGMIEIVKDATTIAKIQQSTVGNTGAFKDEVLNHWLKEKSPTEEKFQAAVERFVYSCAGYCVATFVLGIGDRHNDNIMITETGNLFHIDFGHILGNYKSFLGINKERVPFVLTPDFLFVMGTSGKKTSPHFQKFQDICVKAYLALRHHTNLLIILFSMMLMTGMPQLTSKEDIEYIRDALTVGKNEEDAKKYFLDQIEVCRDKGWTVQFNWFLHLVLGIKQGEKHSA
Histone deacetylase 2, sequence (Q92769 whole entry): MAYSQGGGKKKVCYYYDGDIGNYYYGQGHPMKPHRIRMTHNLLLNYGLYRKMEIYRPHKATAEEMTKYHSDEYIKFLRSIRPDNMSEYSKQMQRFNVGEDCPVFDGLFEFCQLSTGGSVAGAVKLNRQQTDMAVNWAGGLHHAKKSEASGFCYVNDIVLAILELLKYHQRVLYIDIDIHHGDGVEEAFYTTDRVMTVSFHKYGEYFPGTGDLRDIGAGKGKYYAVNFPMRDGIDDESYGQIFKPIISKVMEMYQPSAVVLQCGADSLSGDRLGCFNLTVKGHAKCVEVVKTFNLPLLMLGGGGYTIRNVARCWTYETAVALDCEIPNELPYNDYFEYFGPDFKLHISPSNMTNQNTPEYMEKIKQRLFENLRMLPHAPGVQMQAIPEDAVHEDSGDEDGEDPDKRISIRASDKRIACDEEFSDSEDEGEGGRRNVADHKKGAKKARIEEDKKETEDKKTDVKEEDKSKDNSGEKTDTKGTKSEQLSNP
Histone deacetylase 8, sequence (Q9BY41 whole entry): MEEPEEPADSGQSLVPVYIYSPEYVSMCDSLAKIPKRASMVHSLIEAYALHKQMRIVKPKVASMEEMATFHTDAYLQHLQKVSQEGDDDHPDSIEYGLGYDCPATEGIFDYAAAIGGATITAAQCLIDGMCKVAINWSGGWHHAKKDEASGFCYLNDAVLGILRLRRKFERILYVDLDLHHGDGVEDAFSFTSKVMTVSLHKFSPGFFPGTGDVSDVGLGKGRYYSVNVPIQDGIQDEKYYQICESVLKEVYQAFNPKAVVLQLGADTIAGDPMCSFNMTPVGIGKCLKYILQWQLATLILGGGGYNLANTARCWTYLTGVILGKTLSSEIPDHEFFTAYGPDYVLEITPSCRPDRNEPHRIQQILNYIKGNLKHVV
Histone deacetylase 4, sequence (P56524 whole entry, canonical isoform): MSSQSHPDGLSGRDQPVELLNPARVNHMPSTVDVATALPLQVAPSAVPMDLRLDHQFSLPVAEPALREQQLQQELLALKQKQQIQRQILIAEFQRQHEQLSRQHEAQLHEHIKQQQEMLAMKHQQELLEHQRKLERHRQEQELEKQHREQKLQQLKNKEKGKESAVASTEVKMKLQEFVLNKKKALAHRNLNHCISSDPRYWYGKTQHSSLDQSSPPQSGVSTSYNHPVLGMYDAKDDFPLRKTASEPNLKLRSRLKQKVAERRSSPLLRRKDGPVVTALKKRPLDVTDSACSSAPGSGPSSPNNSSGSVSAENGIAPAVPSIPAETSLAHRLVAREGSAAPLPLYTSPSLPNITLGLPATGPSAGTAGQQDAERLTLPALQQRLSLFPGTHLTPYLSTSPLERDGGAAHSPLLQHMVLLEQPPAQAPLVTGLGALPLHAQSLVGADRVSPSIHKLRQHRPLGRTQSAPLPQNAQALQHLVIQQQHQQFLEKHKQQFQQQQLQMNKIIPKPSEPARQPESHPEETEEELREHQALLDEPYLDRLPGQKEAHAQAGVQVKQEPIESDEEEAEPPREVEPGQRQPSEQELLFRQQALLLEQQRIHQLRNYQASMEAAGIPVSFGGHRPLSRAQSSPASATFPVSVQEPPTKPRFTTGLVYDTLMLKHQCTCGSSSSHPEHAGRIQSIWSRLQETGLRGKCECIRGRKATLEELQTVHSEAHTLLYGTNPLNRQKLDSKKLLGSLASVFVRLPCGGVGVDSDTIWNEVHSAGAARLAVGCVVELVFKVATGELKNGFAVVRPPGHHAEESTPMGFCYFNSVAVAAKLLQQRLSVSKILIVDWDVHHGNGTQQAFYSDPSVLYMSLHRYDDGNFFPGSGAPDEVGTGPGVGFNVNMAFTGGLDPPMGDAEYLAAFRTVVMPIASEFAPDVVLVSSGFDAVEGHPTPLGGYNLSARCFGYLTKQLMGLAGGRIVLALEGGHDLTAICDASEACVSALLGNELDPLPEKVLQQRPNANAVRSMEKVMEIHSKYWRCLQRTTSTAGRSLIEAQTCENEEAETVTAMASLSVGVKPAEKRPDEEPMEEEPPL
Phosphatidylinositol 4,5-bisphosphate 3-kinase catalytic subunit beta isoform, sequence (P42338 whole entry, canonical isoform): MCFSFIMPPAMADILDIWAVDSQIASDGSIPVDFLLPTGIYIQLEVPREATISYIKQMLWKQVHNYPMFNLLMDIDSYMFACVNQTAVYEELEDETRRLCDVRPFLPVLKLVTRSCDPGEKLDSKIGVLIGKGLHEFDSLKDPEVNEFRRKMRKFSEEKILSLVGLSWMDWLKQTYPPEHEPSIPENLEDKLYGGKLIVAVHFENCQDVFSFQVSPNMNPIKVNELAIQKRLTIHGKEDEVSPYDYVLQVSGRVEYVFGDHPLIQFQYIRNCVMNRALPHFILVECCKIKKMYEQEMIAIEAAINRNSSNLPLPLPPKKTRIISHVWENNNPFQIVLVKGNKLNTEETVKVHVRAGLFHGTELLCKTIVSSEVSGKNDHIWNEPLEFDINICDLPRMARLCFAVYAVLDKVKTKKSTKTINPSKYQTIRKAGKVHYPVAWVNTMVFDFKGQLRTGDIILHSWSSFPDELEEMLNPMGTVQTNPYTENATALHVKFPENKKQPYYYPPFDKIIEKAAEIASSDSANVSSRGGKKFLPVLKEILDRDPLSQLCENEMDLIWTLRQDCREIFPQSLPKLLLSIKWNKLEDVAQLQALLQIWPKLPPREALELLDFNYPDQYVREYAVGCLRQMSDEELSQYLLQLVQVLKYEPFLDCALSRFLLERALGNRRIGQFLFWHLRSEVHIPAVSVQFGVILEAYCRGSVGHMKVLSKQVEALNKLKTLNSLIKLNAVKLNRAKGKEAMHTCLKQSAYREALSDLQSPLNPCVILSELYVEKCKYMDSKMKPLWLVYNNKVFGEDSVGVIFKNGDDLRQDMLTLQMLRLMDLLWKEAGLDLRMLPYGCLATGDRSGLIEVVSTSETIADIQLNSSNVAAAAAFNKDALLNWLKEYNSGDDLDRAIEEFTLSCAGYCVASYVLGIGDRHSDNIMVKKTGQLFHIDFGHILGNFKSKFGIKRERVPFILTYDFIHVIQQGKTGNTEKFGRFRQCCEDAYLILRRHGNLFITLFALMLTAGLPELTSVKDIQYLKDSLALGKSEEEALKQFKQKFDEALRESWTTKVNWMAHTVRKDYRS

Row | SMILES | Activity (HCT-116 [1]) | Cmax [2] | IC50 (HGC-27) | Activity [3] | IC50 (MCF7) | IC50 (NCI-H460) | Activity [4] | IC50 (Capan-2) | Activity (HCT-116 [5]) | IC50 (MDA-MB-453) | Activity (HCT-116 [6]) | IC50 (U-87 MG) | IC50 [7] | IC50 (HCT-8) | IC50 (Histone deacetylase 4) | Activity (HCT-116 [8]) | IC50 (Histone deacetylase 2) | IC50 [9] | IC50 (DU-145) | Activity (HCT-116 [10]) | also measured
1 | COc1ccc(-c2cc(OCCN(C)c3ncc(C(=O)NO)cn3)c3ncnc(C)c3c2)cn1 | 29.1% | 417 ng/mL | 14 nM | Non-Toxic | 1100 nM | 2700 nM | Non-Toxic | 270 nM | 16.8% | 4 nM | 70.2% | 340 nM | 279 nM | 59 nM | 972 nM | 2.82% | 3.4 nM | 6260 nM | 66 nM | 83.6% | IC50 (THP-1): 910 nM; AUC [11]: 51.4 ng·h/mL; Vd [12]: 50 L/kg; IC50 [13]: 467 nM; Activity [14]: Non-Toxic; Activity [15]: Non-Toxic; Activity [16]: Non-Toxic; IC50 (Bel-7402): 1600 nM; IC50 (Histone deacetylase 8): 12 nM; Drug metabolism [17]: Metabolite_Detected
2 | COc1ncc(-c2cc(OCCCCCCC(=O)NO)c3ncnc(C)c3c2)cc1F | 18.2% | 3050 ng/mL | 110 nM | Non-Toxic | 2000 nM | 3000 nM | Non-Toxic | 430 nM | 6.56% | 300 nM | 80.8% | 3200 nM | 101 nM | 320 nM | > 1000 nM | 3.64% | 3 nM | 2860 nM | 540 nM | 88.6% | IC50 (THP-1): 5400 nM; AUC(0-inf) ([11]; ICR): 274 ng·h/mL; Vd [12]: 2.57 L/kg; IC50 [13]: 67 nM; Activity [14]: Non-Toxic; Activity [15]: Non-Toxic; Activity [16]: Non-Toxic; IC50 (Bel-7402): 5200 nM; IC50 (Histone deacetylase 8): 18 nM; Drug metabolism [17]: Metabolite_Detected
